Source: ChEMBL document CHEMBL4270631, “Design, synthesis and in vitro anti-Zika virus evaluation of novel Sinefungin derivatives” (Eur J Med Chem, 2018)

What was measured:
[1] = Inhibition of recombinant N-terminal GST-tagged Dengue virus 3 2'-O-MTase activity expressed in Escherichia coli BL21 by scintillation proximity assay; set-up: species or system dengue virus type 3
[2] = Inhibition of recombinant N-terminal GST-tagged Dengue virus 3 2'-O-MTase F133A mutant expressed in Escherichia coli BL21 by scintillation proximity assay; set-up: species or system dengue virus type 3
[3] = target: mRNA cap guanine-N(7) methyltransferase (Homo sapiens, UniProt O43148); assay: Inhibition of recombinant human N-terminal His-tagged RNMT (1 to 476 residues) expressed in Escherichia coli BL21 using 5'-GpppAGAACCUG-biotin-TEG-3 as substrate after 10 mins by [3H]methyl incorporation assay
[4] = Inhibition of recombinant N-terminal GST-tagged Dengue virus 3 NS5 N7-MTase F133A mutant expressed in Escherichia coli BL21 by scintillation proximity assay; set-up: species or system dengue virus type 3
[5] = Inhibition of recombinant N-terminal GST-tagged Dengue virus 3 NS5 N7-MTase activity expressed in Escherichia coli BL21 by scintillation proximity assay; set-up: species or system dengue virus type 3
[6] = target: DNA (cytosine-5)-methyltransferase 1 (Homo sapiens, UniProt P26358); assay: Inhibition of human DNMT1A using double-stranded hemi-DNA oligonucleotide as substrate measured after 40 mins by [3H]methyl incorporation assay
Zika virus [7] = assay: Antiviral activity against Zika virus SMGC infected in BHK cells assessed as inhibition of virus induced cytopathic effect after 8 days by CellTiter-Glo luminescent cell viability assay; format: functional, organism-based; settings: 192 h
Procedure, shortened: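 BHK cells seeded at 5,000/well in DMEM with 10% FBS and P/S, 24 h at 37°C, 5% CO₂, then switched to maintenance medium (DMEM, 2% FBS, P/S). Vero-grown ZIKV diluted to 100TCID₅₀ added with compounds in 3-fold dilutions from 50 μM; incubated 8 days until 100% CPE; viability read by CellTiter-Glo luminescence; IC50 calculated from curves.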

[8] = Cytotoxicity against BHK cells after 8 days by CellTiter-Glo assay; format: cell-based, Mesocricetus auratus; settings: hamster
Procedure, shortened: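 BHK cells seeded at 5,000/well, allowed 24 h recovery, then given maintenance medium (DMEM, 2% FBS, P/S) containing compound in 3-fold dilutions from 200 μM to 0.09 μM, or drug-free. Viability read by CellTiter-Glo luminescence after 8 days' exposure; CC50 calculated from curves.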

[9] = Selectivity index, ratio of CC50 for BHK cells to IC50 for Zika virus SMGC infected in BHK cells; format: toxicity, cell-based; settings: hamster, BHK cells infected with Zika virus SMGC, read-out: Ratio CC50/IC50
Procedure, shortened: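 Ratio of CC50 from 8-day CellTiter-Glo viability of uninfected BHK cells (compound 200–0.09 μM) to IC50 from 8-day protection of BHK cells against 100TCID₅₀ ZIKV-induced CPE (compound from 50 μM, 3-fold dilutions), both in DMEM with 2% FBS.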

Zika virus [10] = assay: Potency index, ratio of EPZ004777 IC50 to test compound IC50 for Zika virus SMGC infected in BHK cells; format: functional

Sequence of mRNA cap guanine-N(7) methyltransferase (O43148 whole entry, the tested form may be a part): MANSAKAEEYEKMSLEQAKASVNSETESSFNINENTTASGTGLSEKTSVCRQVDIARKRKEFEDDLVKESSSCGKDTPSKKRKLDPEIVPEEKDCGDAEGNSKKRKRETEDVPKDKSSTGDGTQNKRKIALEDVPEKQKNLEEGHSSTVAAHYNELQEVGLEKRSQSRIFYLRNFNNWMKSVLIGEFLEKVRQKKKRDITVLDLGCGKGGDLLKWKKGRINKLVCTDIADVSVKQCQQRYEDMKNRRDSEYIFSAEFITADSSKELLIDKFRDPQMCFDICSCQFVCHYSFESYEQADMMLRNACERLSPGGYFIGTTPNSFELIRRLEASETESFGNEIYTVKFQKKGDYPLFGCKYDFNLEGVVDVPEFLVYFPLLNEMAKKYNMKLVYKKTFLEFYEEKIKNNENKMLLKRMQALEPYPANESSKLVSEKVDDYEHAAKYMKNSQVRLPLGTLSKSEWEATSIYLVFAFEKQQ
Sequence of DNA (cytosine-5)-methyltransferase 1 (P26358 whole entry): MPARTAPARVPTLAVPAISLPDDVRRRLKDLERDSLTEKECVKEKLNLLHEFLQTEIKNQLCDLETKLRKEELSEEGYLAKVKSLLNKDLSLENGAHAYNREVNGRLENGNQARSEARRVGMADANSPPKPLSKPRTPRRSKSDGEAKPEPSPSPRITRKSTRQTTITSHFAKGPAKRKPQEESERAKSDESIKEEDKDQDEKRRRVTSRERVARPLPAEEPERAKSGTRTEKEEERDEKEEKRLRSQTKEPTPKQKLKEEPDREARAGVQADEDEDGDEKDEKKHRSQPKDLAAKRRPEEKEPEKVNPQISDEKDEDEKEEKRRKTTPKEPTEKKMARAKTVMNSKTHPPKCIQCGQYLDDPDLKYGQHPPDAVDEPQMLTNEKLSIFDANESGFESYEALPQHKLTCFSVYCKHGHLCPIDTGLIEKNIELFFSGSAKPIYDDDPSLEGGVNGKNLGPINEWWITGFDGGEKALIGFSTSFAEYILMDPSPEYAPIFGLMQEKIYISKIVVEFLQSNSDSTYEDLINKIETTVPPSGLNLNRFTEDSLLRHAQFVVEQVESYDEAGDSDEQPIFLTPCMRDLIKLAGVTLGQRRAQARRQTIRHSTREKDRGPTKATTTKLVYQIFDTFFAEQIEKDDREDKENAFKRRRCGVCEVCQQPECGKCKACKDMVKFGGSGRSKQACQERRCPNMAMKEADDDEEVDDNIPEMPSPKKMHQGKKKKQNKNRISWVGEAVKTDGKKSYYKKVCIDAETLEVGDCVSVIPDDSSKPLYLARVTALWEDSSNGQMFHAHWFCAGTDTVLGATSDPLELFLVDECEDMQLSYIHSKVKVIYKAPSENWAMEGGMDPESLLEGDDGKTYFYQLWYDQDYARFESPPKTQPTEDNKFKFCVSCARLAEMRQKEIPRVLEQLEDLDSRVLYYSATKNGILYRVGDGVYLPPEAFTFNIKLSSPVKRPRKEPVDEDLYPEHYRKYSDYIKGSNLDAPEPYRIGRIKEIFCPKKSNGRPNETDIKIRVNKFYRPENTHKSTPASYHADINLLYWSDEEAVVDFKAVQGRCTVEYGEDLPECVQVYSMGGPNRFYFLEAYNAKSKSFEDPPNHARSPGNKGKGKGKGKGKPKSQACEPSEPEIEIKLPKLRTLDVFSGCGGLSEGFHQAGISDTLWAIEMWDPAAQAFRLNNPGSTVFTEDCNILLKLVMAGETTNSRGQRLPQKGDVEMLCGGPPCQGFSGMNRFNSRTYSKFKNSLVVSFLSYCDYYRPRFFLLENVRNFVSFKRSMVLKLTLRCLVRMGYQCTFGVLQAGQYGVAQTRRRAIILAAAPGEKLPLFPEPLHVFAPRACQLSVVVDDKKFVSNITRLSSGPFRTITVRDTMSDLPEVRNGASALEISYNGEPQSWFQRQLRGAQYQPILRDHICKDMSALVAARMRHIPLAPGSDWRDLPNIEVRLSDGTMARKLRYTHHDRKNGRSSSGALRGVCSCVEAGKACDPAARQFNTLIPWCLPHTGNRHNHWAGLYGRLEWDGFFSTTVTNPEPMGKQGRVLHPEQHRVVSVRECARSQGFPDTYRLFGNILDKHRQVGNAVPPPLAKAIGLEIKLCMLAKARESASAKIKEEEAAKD

Row | SMILES | IC50 (Zika virus [7]) [µM] | CC50 at 192 h [8] [µM] | selectivity ratio [9] | further results
1 | N[C@@H](CCSC[C@H]1O[C@@H](n2cnc3c(NCc4cccc(Cl)c4)ncnc32)[C@H](O)[C@@H]1O)C(=O)O | – | – | – | Ki [1]: 0.002 to 0.24 µM; Ki [2]: 0.044 to 5.68 µM; Ki [3]: > 50 µM; Ki [4]: 0.044 to 5.68 µM; Ki [5]: 0.002 to 0.24 µM; Ki [6]: > 50 µM
2 | CC(C)N(CCCNC(=O)Nc1ccc(C(C)(C)C)cc1)C[C@H]1O[C@@H](n2ccc3c(N)ncnc32)[C@H](O)[C@@H]1O | 35.2 | > 200 | > 5.68 | –
3 | CC(C)N(CCCNC(=O)Nc1ccc(C(F)(F)F)cc1)C[C@H]1O[C@@H](n2cnc3c(NCc4cccc(F)c4)ncnc32)[C@H](O)[C@@H]1O | 6.46 | 20.3 | 3.14 | Ratio IC50 (Zika virus [10]): 5 - 7.7
4 | CC(C)N(CCCNC(=O)NC(C)(C)C)C[C@H]1O[C@@H](n2cnc3c(NCc4cccc(F)c4)ncnc32)[C@H](O)[C@@H]1O | > 50 | – | – | –
5 | CC(C)N(CCCNC(=O)Nc1ccc(C(C)(C)C)cc1)C[C@H]1O[C@@H](n2cnc3c(NCc4cccc(Cl)c4)ncnc32)[C@H](O)[C@@H]1O | – | 6.73 | – | –
6 | CC(C)N(CCCO)C[C@H]1O[C@@H](n2cnc3c(NCc4cccc(F)c4)ncnc32)[C@H](O)[C@@H]1O | > 50 | – | – | –
7 | COc1ccc(NC(=O)NCCCN(C[C@H]2O[C@@H](n3cnc4c(NCc5cccc(F)c5)ncnc43)[C@H](O)[C@@H]2O)C(C)C)cc1 | > 50 | – | – | –
8 | CC(C)N(CCCNC(=O)Nc1ccc(F)cc1)C[C@H]1O[C@@H](n2cnc3c(NCc4cccc(Cl)c4)ncnc32)[C@H](O)[C@@H]1O | 15.3 | 20 | 1.31 | –
9 | COC(=O)CCN(C[C@H]1O[C@@H](n2cnc3c(NCc4cccc(F)c4)ncnc32)[C@H](O)[C@@H]1O)C(C)C | > 50 | – | – | –
10 | CC(C)N(CCCN)C[C@H]1O[C@@H](n2cnc3c(NCc4cccc(F)c4)ncnc32)[C@H](O)[C@@H]1O | > 50 | – | – | –
11 | CC(C)N(CCCNC(=O)NC(C)(C)C)C[C@H]1O[C@@H](n2cnc3c(NCc4cccc(Cl)c4)ncnc32)[C@H](O)[C@@H]1O | 20.6 | 58.5 | 2.84 | –
12 | CC(C)N(CCCNC(=O)Nc1ccc(F)cc1)C[C@H]1O[C@@H](n2cnc3c(NCc4cccc(F)c4)ncnc32)[C@H](O)[C@@H]1O | > 50 | – | – | –
13 | CC(C)NC[C@H]1O[C@@H](n2cnc3c(NCc4cccc(Cl)c4)ncnc32)[C@H](O)[C@@H]1O | 6.33 | 29.4 | 4.64 | –
14 | CC(C)N(CCCNC(=O)Nc1cccc(C(F)(F)F)c1)C[C@H]1O[C@@H](n2cnc3c(NCc4cccc(F)c4)ncnc32)[C@H](O)[C@@H]1O | 6.99 | 12.9 | 1.84 | Ratio IC50 (Zika virus [10]): 5 - 7.7
15 | CC(C)N(CCCNC(=O)NC1CCCCC1)C[C@H]1O[C@@H](n2cnc3c(NCc4cccc(F)c4)ncnc32)[C@H](O)[C@@H]1O | > 50 | – | – | –
16 | CC(C)N(CCCNC(=O)Nc1ccc(C(C)(C)C)cc1)C[C@H]1O[C@@H](n2cnc3c(NCc4cccc(F)c4)ncnc32)[C@H](O)[C@@H]1O | 6.65 | 18.7 | 2.81 | Ratio IC50 (Zika virus [10]): 5 - 7.7
17 | CC(C)N(CCCNC(=O)Nc1cccc(C(F)(F)F)c1)C[C@H]1O[C@@H](n2cnc3c(NCc4cccc(Cl)c4)ncnc32)[C@H](O)[C@@H]1O | 4.56 | 5.88 | 1.29 | Ratio IC50 (Zika virus [10]): 5 - 7.7
18 | COc1ccc(NC(=O)NCCCN(C[C@H]2O[C@@H](n3cnc4c(NCc5cccc(Cl)c5)ncnc43)[C@H](O)[C@@H]2O)C(C)C)cc1 | > 50 | – | – | –
19 | COC(=O)CCN(C[C@H]1O[C@@H](n2cnc3c(NCc4cccc(Cl)c4)ncnc32)[C@H](O)[C@@H]1O)C(C)C | > 50 | – | – | –
20 | CC(C)N(CCCNC(=O)NC1CCCCC1)C[C@H]1O[C@@H](n2cnc3c(NCc4cccc(Cl)c4)ncnc32)[C@H](O)[C@@H]1O | 12.2 | 57.6 | 4.7 | –
21 | CC(C)N(CCCO)C[C@H]1O[C@@H](n2cnc3c(NCc4cccc(Cl)c4)ncnc32)[C@H](O)[C@@H]1O | 27.5 | 70.6 | 2.57 | –
22 | Cc1ccc(NC(=O)NCCCN(C[C@H]2O[C@@H](n3cnc4c(NCc5cccc(F)c5)ncnc43)[C@H](O)[C@@H]2O)C(C)C)cc1 | > 50 | – | – | –
23 | CC(C)NC[C@H]1O[C@@H](n2cnc3c(NCc4cccc(F)c4)ncnc32)[C@H](O)[C@@H]1O | 30 | > 200 | > 6.67 | –
24 | CC(C)N(CCCN)C[C@H]1O[C@@H](n2cnc3c(NCc4cccc(Cl)c4)ncnc32)[C@H](O)[C@@H]1O | > 50 | – | – | –
25 | CC(C)N(CCCNC(=O)Nc1ccc(C(F)(F)F)cc1)C[C@H]1O[C@@H](n2cnc3c(NCc4cccc(Cl)c4)ncnc32)[C@H](O)[C@@H]1O | – | 6.35 | – | –
26 | Cc1ccc(NC(=O)NCCCN(C[C@H]2O[C@@H](n3cnc4c(NCc5cccc(Cl)c5)ncnc43)[C@H](O)[C@@H]2O)C(C)C)cc1 | 5.8 | 19.1 | 3.29 | Ratio IC50 (Zika virus [10]): 5 - 7.7
27 | Nc1ncnc2c1ncn2[C@@H]1O[C@H](C[C@@H](N)CC[C@H](N)C(=O)O)[C@@H](O)[C@H]1O [SINEFUNGIN] | > 50 | – | – | –
